M1 antag – human CHRM1 antagonism | P11229 | CHO-K1 hM1, Fluo-8 calcium fluorescence, ACh EC80 antagonist | inhibition, % at 3 µM | 360,000 compounds, 1.3% hits | AID 588852;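 active means percent inhibition above its own plate's cutoff, namely the mean of that plate's compound wells plus 3 SD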;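 further: peak over basal fluorescence ratio during 140 s after agonist addition; 0% = ACh EC80 plus DMSO and 100% = DMSO alone without agonist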
CHRM5 agonist – agonists of human muscarinic M5 receptor (CHRM5); P08912; 360,000 compounds, 0.19% hits; CHO-K1 hM5 cells, Fluo-8 calcium fluorescence; 0% DMSO wells, 100% maximal acetylcholine response; activation, % at 3 µM; AID 624037;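 active means activation above the run's mean over test compounds plus 3 SD, cut at about 23% in these data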;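 further: signal is peak over basal fluorescence ratio across the kinetic read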
Target sequence (P08912 whole entry, looked up): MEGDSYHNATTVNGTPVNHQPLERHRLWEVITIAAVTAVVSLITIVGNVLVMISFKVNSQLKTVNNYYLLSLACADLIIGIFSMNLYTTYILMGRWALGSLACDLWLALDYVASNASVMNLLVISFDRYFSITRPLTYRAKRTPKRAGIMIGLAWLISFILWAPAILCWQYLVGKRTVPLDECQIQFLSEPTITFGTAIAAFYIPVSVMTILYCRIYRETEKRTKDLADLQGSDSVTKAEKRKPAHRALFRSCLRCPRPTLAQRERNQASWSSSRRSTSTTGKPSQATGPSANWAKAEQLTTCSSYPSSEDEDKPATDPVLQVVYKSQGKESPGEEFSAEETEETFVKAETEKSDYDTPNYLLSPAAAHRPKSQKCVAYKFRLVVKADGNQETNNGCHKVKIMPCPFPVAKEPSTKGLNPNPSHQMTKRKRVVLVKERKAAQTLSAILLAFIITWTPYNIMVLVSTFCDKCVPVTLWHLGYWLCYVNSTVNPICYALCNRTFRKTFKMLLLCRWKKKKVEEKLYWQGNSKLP
M5 antag – blocks acetylcholine activation of human M5 receptor; P08912; CHO-hM5 cells, Fluo-8 calcium fluorescence, ACh EC80; inhibition, % at 3 µM; 360,000 compounds, 0.59% hits; AID 624040;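 active means inhibition above a per-plate cutoff, the mean of that plate's test compounds plus 3 SD, cut at about 27% in these data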;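 further: 0% = acetylcholine EC80 with DMSO and 100% = DMSO without agonist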
M1 ag – activates human CHRM1 receptor; P11229; CHO-K1 hM1, Fluo-8 calcium fluorescence, agonist mode; 0% DMSO, 100% acetylcholine EC100; activation, % at 3 µM; 360,000 compounds, 0.33% hits;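 active means activation above the run's mean compound activation plus 3 SD, cut at about 16% in these data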;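 further: peak over basal fluorescence ratio within a 140 s kinetic read after compound addition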
M1 PAM – potentiates human M1 receptor response to acetylcholine; activation, % at 3 µM; P11229; 360,000 compounds, 0.088% hits; CHO-K1 hM1, Fluo-8 calcium fluorescence, ACh EC20; 0% = ACh EC20, 100% = maximal ACh; in the data active means activation above about 19%, passing the limit was not always enough
M5 PAM – CHRM5 positive allosteric modulation. P08912. CHO-K1 hM5, Fluo-8 calcium, ACh EC20 PAM; 0% = ACh EC20, 100% = ACh EC100. activation, % at 3 µM. 360,000 compounds, 0.3% hits;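 active means activation above the run cutoff, the mean activation of all test compounds plus 3 SD, cut at about 18% in these data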
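System: CHO-K1 cell line with stable human muscarinic M5 receptor expression | Also added: EC20 acetylcholine as agonist stimulus | Compound: One concentration, 3 µM final (nominal) | Timing: Fluo-8 loading 80 min at 37 °C plus 30 min room temperature | Measured by: Fluo-8 calcium dye fluorescence, kinetic read | Read-out basis: % activation, ACh-normalized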
An asterisk follows results filed as active. Sampled rows, rich in hits. Any-hit rate of the full collection: about 2.1%.

What do the screens show for `CC1CC(C)CN(CCCNC(=O)C2CCCN(c3ncnc4c3nc3n4CCCCC3)C2)C1` (configuration not stated)?
M1 antag: 29*; CHRM5 agonist: -10; M5 antag: 14; M1 ag: -12; M1 PAM: -19; M5 PAM: -3

Results for Cc1ccc2nc(NC(=O)C3CCN(S(=O)(=O)c4cccc5nsnc45)CC3)sc2c1 ?
M1 antag: 4; CHRM5 agonist: 1; M5 antag: -3; M1 ag: 2; M1 PAM: 3; M5 PAM: 6

What do the screens show for `CC1CCC2(CC1)NC(=O)N(CC(=O)NC1(C#N)CCCCC1)C2=O` (configuration not stated)?
M1 antag: -13; CHRM5 agonist: -2; M5 antag: 4; M1 ag: -3; M1 PAM: 11; M5 PAM: 4

Results for CC1CCN(CCCCOc2ccc(C(C)(C)C)cc2)CC1 ?
M1 antag: 60*; CHRM5 agonist: 0; M5 antag: 8; M1 ag: -6; M1 PAM: -29; M5 PAM: -11

How did COc1ccc(-c2ccc(=O)n(Cc3ccccc3)n2)cc1 do in these assays?
M1 antag: -13; CHRM5 agonist: 5; M5 antag: 3; M1 ag: 3; M1 PAM: 7; M5 PAM: -11

Results for O=C(NCc1ccccc1F)C1CCCN1C(=O)Nc1ccc(F)cc1 (configuration not stated) ?
M1 antag: -2; CHRM5 agonist: 1; M5 antag: 6; M1 ag: -3; M1 PAM: 3; M5 PAM: -1

What do the screens show for `COc1ccc(CN(C)C(C)C(=O)Nc2ccc(S(=O)(=O)N3CCCCC3)cc2)c(OC)c1` (configuration not stated)?
M1 antag: 91*; CHRM5 agonist: -5; M5 antag: 4; M1 ag: -7; M1 PAM: -31; M5 PAM: -25

Results for Cc1[nH]c2ccccc2c1C(=O)CN1C(=O)NC(C)(c2ccc(Cl)cc2Cl)C1=O (configuration not stated) ?
M1 antag: 19; CHRM5 agonist: 20; M5 antag: 18; M1 ag: 27*; M1 PAM: 6; M5 PAM: 1

How did Cc1ccc(NC(=O)COc2ccc(N(C)C(=O)C(C)(C)C)cc2)cc1S(=O)(=O)N1CCCCC1 do in these assays?
M1 antag: 53*; CHRM5 agonist: 6; M5 antag: 21; M1 ag: 2; M1 PAM: -17; M5 PAM: -38

What do the screens show for `CCOP(=O)(c1ccccc1)C(O)c1ccc(Br)cc1` (configuration not stated)?
M1 antag: -5; CHRM5 agonist: -1; M5 antag: 0; M1 ag: -1; M1 PAM: 5; M5 PAM: 1

How did CCN(C[C@H]1N[C@@](Cc2ccccc2)(C(=O)OC)[C@H]2C(=O)N(C)C(=O)[C@@H]12)S(=O)(=O)c1ccc(OC(F)(F)F)cc1 do in these assays?
M1 antag: 18; CHRM5 agonist: 2; M5 antag: 6; M1 ag: -2; M1 PAM: -13; M5 PAM: -12

How did CCOC(=O)CCNC(=O)N1CCC(CCC(=O)NCc2ccc(F)cc2)CC1 do in these assays?
M1 antag: -4; CHRM5 agonist: 5; M5 antag: -6; M1 ag: -4; M1 PAM: 0; M5 PAM: -2

What do the screens show for `O=C(NCc1cccnc1)c1cc(C2CCCCN2S(=O)(=O)c2ccccc2)on1` (configuration not stated)?
M1 antag: 6; CHRM5 agonist: -4; M5 antag: 11; M1 ag: -7; M1 PAM: -4; M5 PAM: -7

How did COC(=O)c1[nH]c2ccccc2c1NC(=O)CNC1CCCCC1 do in these assays?
M1 antag: 38*; CHRM5 agonist: 0; M5 antag: 15; M1 ag: 2; M1 PAM: -12; M5 PAM: -51

What do the screens show for `Cc1nn(-c2ccccc2)c2sc(C(=O)OCn3nnc4ccccc4c3=O)cc12`?
M1 antag: -6; CHRM5 agonist: 2; M5 antag: 1; M1 ag: -2; M1 PAM: 6; M5 PAM: 5

Results for Cc1ccc(NS(=O)(=O)c2coc(C(N)=O)c2)cc1F ?
M1 antag: 0; CHRM5 agonist: -2; M5 antag: 2; M1 ag: 0; M1 PAM: 5; M5 PAM: -7

Results for C=C[C@]1(C)C=C2CC[C@H]3[C@@](C)(CCC[C@@]3(C)C(=O)O)[C@@H]2CC1 ?
M1 antag: -17; CHRM5 agonist: 2; M5 antag: 6; M1 ag: -1; M1 PAM: 10; M5 PAM: -3

Results for CN(C)C(CNC(=O)c1ccc(Cl)c(S(=O)(=O)N2CCCCCC2)c1)c1ccccc1 (configuration not stated) ?
M1 antag: 52*; CHRM5 agonist: -7; M5 antag: 11; M1 ag: -4; M1 PAM: -20; M5 PAM: -34

What do the screens show for `O=c1[nH]c(=S)[nH]c2sc3c(c12)CCCCCC3`?
M1 antag: -22; CHRM5 agonist: -4; M5 antag: 6; M1 ag: -1; M1 PAM: 15; M5 PAM: 4

Results for O=C(O)c1ccccc1NC(=O)c1ccccc1Nc1ccccc1 ?
M1 antag: -10; CHRM5 agonist: -5; M5 antag: 5; M1 ag: -3; M1 PAM: 9; M5 PAM: -3

Results for Cc1ccc(NC(=O)COC(=O)c2cccc(C)c2[N+](=O)[O-])cc1S(=O)(=O)N1CCCCC1 ?
M1 antag: 28*; CHRM5 agonist: -1; M5 antag: 16; M1 ag: -2; M1 PAM: -12; M5 PAM: -33

Results for C=CCn1c(=O)c(C(=O)Nc2ccccc2C)c(O)c2ccccc21 ?
M1 antag: -10; CHRM5 agonist: 8; M5 antag: -17; M1 ag: 2; M1 PAM: 12; M5 PAM: 27*

How did Fc1ccc(CNC(=S)Nc2cccc(C(F)(F)F)c2)cc1 do in these assays?
M1 antag: 21; CHRM5 agonist: 5; M5 antag: 23; M1 ag: -1; M1 PAM: -11; M5 PAM: -14

How did C#CCSc1nc(-c2cccs2)ccc1C#N do in these assays?
M1 antag: 6; CHRM5 agonist: -7; M5 antag: 1; M1 ag: -5; M1 PAM: -8; M5 PAM: -5

What do the screens show for `O=C(Nc1ccccc1OC(F)F)c1ccc(F)cc1`?
M1 antag: -39; CHRM5 agonist: -1; M5 antag: -16; M1 ag: -3; M1 PAM: 18; M5 PAM: 24*

How did CC(NC(=O)Nc1ccc(Cl)c(Cl)c1)C(c1ccccc1)N1CCOCC1 (configuration not stated) do in these assays?
M1 antag: 10; CHRM5 agonist: 18; M5 antag: 31*; M1 ag: 30*; M1 PAM: 3; M5 PAM: -16

Bioassay records from PubChem BioAssay.
